In ChEMBL document CHEMBL1687740, “Cellular accumulation and pharmacodynamic evaluation of the intracellular activity of CEM-101, a novel fluoroketolide, against Staphylococcus aureus, Listeria monocytogenes, and Legionella pneumophila in human THP-1 macrophages” (Antimicrob Agents Chemother, 2009):
≈ marks a conversion by molar mass, not a printed value. Calls of active or inactive are those of the source. The calls are words filed in the database; no cut-off is given here.

Columns and labels:
[1] = tested on: THP-1; assay: Drug uptake in human THP1 cells at acidic pH after 30 mins; format: ADME, cell-based; conditions: thp-1, 0.5 h
Method in brief: (§1)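 30-min accumulation at 37°C, 10 mg/liter extracellular, in culture medium at varied pH. Microbiological drug assay normalized to cell protein, converted at 5 μl/mg protein. n = 3.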

[2] = tested on: Staphylococcus aureus; assay: Antibacterial activity against methicillin-sensitive Staphylococcus aureus ATCC 25923 after 24 hrs; format: functional; conditions: ATCC 25923, 24 h
[3] = tested on: THP-1; assay: Drug uptake in human THP1 cells at pH 6 to 7 after 30 mins; format: ADME, cell-based; conditions: thp-1, pH 6, 0.5 h; method in brief: as §1
[4] = tested on: THP-1; assay: Drug uptake in human THP1 cells after 2 hrs in presence of monensin; format: ADME, cell-based; conditions: thp-1, 2 h
Method in brief: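 Accumulation at 37°C, 10 mg/liter drug, with monensin 50 μM for 2 h. Microbiological assay normalized to cell protein. n = 3.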

[5] = tested on: THP-1; assay: Drug uptake in human THP1 cells after 24 hrs in presence of verapamil; format: ADME, cell-based; conditions: thp-1, 24 h
Method in brief: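 Accumulation at 37°C, 10 mg/liter drug, with verapamil 150 μM for 24 h. Microbiological assay normalized to cell protein. n = 3.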

[6] = tested on: THP-1; assay: Drug uptake in human THP1 cells after 24 hrs in presence of gemfibrozil; format: ADME, cell-based; conditions: thp-1, 24 h
Method in brief: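 Accumulation at 37°C, 10 mg/liter drug, with gemfibrozil 250 μM for 24 h. Microbiological assay normalized to cell protein. n = 3.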

[7] = tested on: Listeria monocytogenes; assay: Antibacterial activity against Listeria monocytogenes EGD after 24 hrs; format: functional
[8] = tested on: Legionella pneumophila; assay: Antibacterial activity against Legionella pneumophila ATCC 33153 after 48 hrs; format: functional; conditions: ATCC 33153, 48 h
Method in brief: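 L. pneumophila MIC determined in α-ketoglutarate-buffered yeast extract broth, read after 48 h incubation.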

[9] = tested on: Staphylococcus aureus; assay: Antibacterial activity against methicillin-sensitive Staphylococcus aureus ATCC 25923 at pH 5.5 to 7.4 after 24 hrs; format: functional
[10] = tested on: Listeria monocytogenes; assay: Antibacterial activity against Listeria monocytogenes EGD at pH 5.5 to 7.4 after 24 hrs; format: functional; conditions: EGD-e
[11] = tested on: Legionella pneumophila; assay: Antibacterial activity against Legionella pneumophila ATCC 33153 at pH 6.5 to 7.4 after 48 hrs; format: functional; conditions: ATCC 33153, 48 h
[12] = tested on: Staphylococcus aureus; assay: Antibacterial activity against methicillin-sensitive Staphylococcus aureus ATCC 25923 assessed as decrease of CFU at 4 mg/liter; format: functional, organism-based
Method in brief: (§2)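 Short-term 6-h time-kill in broth at pH 7.4 at fixed extracellular concentrations of 0.7 or 4 mg/liter; CFU followed over time; three independent experiments.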

[13] = tested on: Staphylococcus aureus; assay: Antibacterial activity against methicillin-sensitive Staphylococcus aureus ATCC 25923 infected in human THP1 cells assessed as decrease of intracellular CFU at 4 mg/liter; format: functional
Method in brief: (§3)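 Phagocytosed bacteria in THP-1 macrophages exposed to a fixed extracellular concentration of 0.7 or 4 mg/liter; intracellular CFU followed over 6 h; three independent experiments.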

[14] = tested on: Staphylococcus aureus; assay: Antibacterial activity against methicillin-sensitive Staphylococcus aureus ATCC 25923 assessed as decrease of CFU after 24 hrs relative to initial inoculum; format: functional
Method in brief: (§4)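 24-h concentration-response in Mueller-Hinton broth; original inoculum (0.97 ± 0.24) × 10⁶ CFU/ml. Hill equation fit (slope factor 1). Emax = log10 CFU decrease from inoculum extrapolated to infinite concentration. Cs = concentration giving CFU equal to inoculum, by graphical intrapolation. Counts under five taken as below detection. n = 3.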

[15] = tested on: Staphylococcus aureus; assay: Antibacterial activity against methicillin-sensitive Staphylococcus aureus ATCC 25923 assessed as decrease of CFU after 24 hrs; format: functional, organism-based; conditions: ATCC 25923, 24 h; method in brief: as §4
[16] = tested on: Staphylococcus aureus; assay: Antibacterial activity against methicillin-sensitive Staphylococcus aureus ATCC 25923 assessed as concentration required to no apparent bacterial growth after 24 hrs; format: functional; method in brief: as §4
[17] = tested on: Staphylococcus aureus; assay: Antibacterial activity against methicillin-sensitive Staphylococcus aureus ATCC 25923 infected in human THP1 cells assessed as decrease of CFU after 24 hrs relative to initial inoculum; format: functional, THP-1
Method in brief: (§5)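 THP-1 macrophages infected, non-phagocytosed bacteria removed, then exposed 24 h over a concentration range. Postphagocytosis inoculum (2.74 ± 0.55) × 10⁶ CFU/mg protein. Hill fit (slope 1). […] Cs = no change from inoculum, by graphical intrapolation. n = 3.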

[18] = tested on: Staphylococcus aureus; assay: Antibacterial activity against methicillin-sensitive Staphylococcus aureus ATCC 25923 infected in human THP1 cells assessed as decrease of CFU after 24 hrs; format: functional, organism-based; conditions: ATCC 25923, THP-1, 24 h; method in brief: as §5
[19] = tested on: Staphylococcus aureus; assay: Antibacterial activity against methicillin-sensitive Staphylococcus aureus ATCC 25923 infected in human THP1 cells assessed as concentration required to no apparent bacterial growth after 24 hrs; format: functional, THP-1; method in brief: as §5
[20] = tested on: Listeria monocytogenes; assay: Antibacterial activity against […] Listeria monocytogenes EGD assessed as decrease of CFU after 24 hrs relative to initial inoculum; format: functional, EGD-e
[21] = tested on: Listeria monocytogenes; assay: Antibacterial activity against […] Listeria monocytogenes EGD assessed as decrease of CFU after 24 hrs; format: functional, organism-based; conditions: EGD-e
[22] = tested on: Listeria monocytogenes; assay: Antibacterial activity against […] Listeria monocytogenes EGD assessed as concentration required to no apparent bacterial growth after 24 hrs; format: functional, EGD-e
[23] = tested on: Legionella pneumophila; assay: Antibacterial activity against Legionella pneumophila infected in human THP1 cells assessed as decrease of CFU after 48 hrs; conditions: THP-1, 48 h
[24] = tested on: Legionella pneumophila; assay: Antibacterial activity against Legionella pneumophila infected in human THP1 cells assessed as decrease of CFU after 48 hrs relative to initial inoculum
[25] = tested on: Legionella pneumophila; assay: Antibacterial activity against Legionella pneumophila infected in human THP1 cells assessed as concentration required to no apparent bacterial growth after 48 hrs
[26] = tested on: THP-1; assay: Drug uptake in human THP1 cells after 24 hrs relative to extracellular concentration; format: ADME, cell-based; conditions: thp-1, 24 h
Method in brief: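 THP-1 cells incubated at 37°C with drug at 10 mg/liter extracellular, accumulation followed up to 24 h. Cell-associated drug assayed microbiologically with S. aureus ATCC 25923, normalized to cell protein (Folin-Ciocalteu/biuret) and converted at 5 μl/mg protein to the cellular/extracellular concentration ratio. n = 3.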

[27] = tested on: Staphylococcus aureus; assay: Antibacterial activity against methicillin-sensitive Staphylococcus aureus ATCC 25923 by time kill study; format: functional; method in brief: as §2
[28] = tested on: Staphylococcus aureus; assay: Antibacterial activity against methicillin-sensitive Staphylococcus aureus ATCC 25923 assessed as decrease of CFU at 0.7 mg/liter; format: functional, organism-based; method in brief: as §2
[29] = tested on: Staphylococcus aureus; assay: Antibacterial activity against methicillin-sensitive Staphylococcus aureus ATCC 25923 infected in human THP1 cells assessed as decrease of intracellular CFU at 0.7 mg/liter; format: functional, organism-based; conditions: THP-1; method in brief: as §3

With `CC[C@H]1OC(=O)[C@H](C)[C@@H](O[C@H]2C[C@@](C)(OC)[C@@H](O)[C@H](C)O2)[C@H](C)[C@@H](O[C@@H]2O[C@H](C)C[C@H](N(C)C)[C@H]2O)[C@](C)(O)C[C@@H](C)CN(C)[C@H](C)[C@@H](O)[C@]1(C)O` [AZITHROMYCIN] the Drug uptake [1] was “Not Active”, the MIC [2] was 0.5 µg/mL (≈ 0.668 µM) and the Drug uptake [3] was “Active”. The Drug uptake [4] was “Not Active”, the Drug uptake [5] was “Active” and the Drug uptake [6] was “Active”. The MIC [7] was 1 µg/mL (≈ 1.34 µM), the MIC [8] was 0.016 µg/mL (≈ 0.0214 µM) and the MIC [9] was “inactive”. For the same molecule, the MIC [10] was “inactive”, the MIC [11] was 0.01 µg/mL (≈ 0.0134 µM) and the Activity [12] was “Active”. The Activity ([13]; THP-1) was “inactive”, the log10cfu [14] was -1 and the EC50 [15] was 0.12 µg/mL (≈ 0.16 µM). The Activity [16] was 0.29 mg/L, the log10cfu [17] was -0.29 and the EC50 [18] was 0.024 µg/mL (≈ 0.032 µM). For the same molecule, the Activity [19] was 0.63 mg/L, the log10cfu [20] was -0.81 and the EC50 [21] was 2.66 µg/mL (≈ 3.55 µM). It also gave an Activity [22] of 11.6 mg/L, an EC50 [23] of 2.86 µg/mL (≈ 3.82 µM) and a log10cfu [24] of -0.83. The Activity [25] was 2.9 mg/L.

For `CC[C@H]1OC(=O)[C@@](C)(F)C(=O)[C@H](C)[C@@H](O[C@@H]2O[C@H](C)C[C@H](N(C)C)[C@H]2O)[C@](C)(OC)C[C@@H](C)C(=O)[C@H](C)[C@H]2N(CCCCn3cc(-c4cccc(N)c4)nn3)C(=O)O[C@]12C` [SOLITHROMYCIN], the “fold change (FC)” value [26] was 350, the Drug uptake [1] was “Not Active” and the MIC [2] was 0.06 µg/mL (≈ 0.071 µM). The Time [27] was 6 h, the Drug uptake [3] was “Active” and the Drug uptake [4] was “Not Active”. For the same molecule, the Drug uptake [5] was “Active”, the Drug uptake [6] was “Active” and the MIC [7] was 0.004 µg/mL (≈ 0.00473 µM). For the same molecule, the MIC [8] was 0.004 µg/mL (≈ 0.00473 µM), the MIC ([9]; ATCC 25923, 24 h) was 0.06 µg/mL (≈ 0.071 µM) and the MIC [10] was 0.0039 µg/mL (≈ 0.00462 µM). For the same molecule, the MIC [11] was 0.005 µg/mL (≈ 0.00592 µM), the Activity [28] was “Active” and the Activity [29] was “Active”. For the same molecule, the log10cfu [13] was 1.5, the log10cfu [14] was -1.37 and the EC50 [15] was 0.03 µg/mL (≈ 0.0355 µM). It also gave an Activity [16] of 0.06 mg/L, a log10cfu [17] of -0.86 and an EC50 [18] of 0.0068 µg/mL (≈ 0.00805 µM). For the same molecule, the Activity [19] was 0.022 mg/L, the log10cfu [20] was -0.66 and the EC50 [21] was 0.02 µg/mL (≈ 0.0237 µM). The Activity [22] was 0.11 mg/L, the EC50 [23] was 0.052 µg/mL (≈ 0.0615 µM) and the log10cfu [24] was -1.03. For the same molecule, the Activity [25] was 0.018 mg/L.

`CC[C@H]1OC(=O)[C@H](C)C(=O)[C@H](C)[C@@H](O[C@@H]2O[C@H](C)C[C@H](N(C)C)[C@H]2O)[C@](C)(OC)C[C@@H](C)C(=O)[C@H](C)[C@H]2N(CCCCn3cnc(-c4cccnc4)c3)C(=O)O[C@]12C` [TELITHROMYCIN] was tested, and the Drug uptake [5] was “Active”, the Drug uptake [6] was “Active” and the MIC [9] was “inactive”. For the same molecule, the MIC [10] was “inactive”, the log10cfu [14] was -1.23 and the EC50 [15] was 1.78 µg/mL (≈ 2.19 µM). It also gave an Activity [16] of 3.4 mg/L, a log10cfu [17] of 0.04 and an EC50 [18] of 0.11 µg/mL (≈ 0.135 µM). It also gave an Activity [19] greater than 50 mg/L.

In the case of `CC[C@H]1OC(=O)[C@H](C)[C@@H](O[C@H]2C[C@@](C)(OC)[C@@H](O)[C@H](C)O2)[C@H](C)[C@@H](O[C@@H]2O[C@H](C)C[C@H](N(C)C)[C@H]2O)[C@](C)(OC)C[C@@H](C)C(=O)[C@H](C)[C@@H](O)[C@]1(C)O` [CLARITHROMYCIN], the Drug uptake [5] is reported as “Active”, the Drug uptake [6] is reported as “Active” and the MIC [9] is reported as “inactive”. For the same molecule, the MIC [10] was “inactive”, the log10cfu [14] was -1.41 and the EC50 [15] was 0.8 µg/mL (≈ 1.07 µM). It also gave an Activity [16] of 1.32 mg/L, a log10cfu [17] of -0.18 and an EC50 [18] of 0.046 µg/mL (≈ 0.0615 µM). For the same molecule, the Activity [19] was 0.84 mg/L.
